Laboratory results: ChEMBL document CHEMBL4229344 (Eur J Med Chem, 2018)

Key:
[1] = molecular target: Calcium/calmodulin-dependent protein kinase type II subunit gamma (Homo sapiens) (UniProt Q13555); assay: Binding affinity to wild-type human partial length CAMK2G (R9 to A303 residues) expressed in bacterial expression system assessed as residual binding level at 1 uM by Kinomescan method relative to control
[2] = test system: Tyrosine-protein kinase ABL1 (Homo sapiens), P00519 [Y253F]; assay: Binding affinity to human phosphorylated ABL1 Y253F mutant (S229 to K512 residues) expressed in mammalian expression system assessed as residual binding level at 1 uM by Kinomescan method relative to control
Summary of the method: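 Single-concentration (1 μM) competition-binding screen run by KINOMEscan against a panel of 468 purified kinases and mutants. The read-out is the relative binding activity of the test compound to each kinase.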

[3] = molecular target: Serine/threonine-protein kinase PLK3 (Homo sapiens) (UniProt Q9H4B4); assay: Binding affinity to wild-type human partial length PLK3 (A42 to L334 residues) expressed in mammalian expression system assessed as residual binding level at 1 uM by Kinomescan method relative to control
Summary of the method: (§1)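 KINOMEscan competition binding against a panel of 468 purified kinases/mutants, compound tested at 1 μM; readout is relative binding activity versus control.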

[4] = molecular target: Fibroblast growth factor receptor 4 (Homo sapiens) (UniProt P22455); assay: Binding affinity to wild-type human partial length FGFR4 (G402 to E713 residues) expressed in bacterial expression system assessed as residual binding level at 1 uM by Kinomescan method relative to control
Summary of the method: (§2)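 Kinome-wide competition binding screen against a panel of 468 purified kinases/mutants, with the test compound at a single concentration of 1 μM. Read-out is the relative binding activity of each kinase in the presence of compound.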

[5] = molecular target: Serine/threonine-protein kinase SIK3 (Homo sapiens) (UniProt Q9Y2K2); assay: Binding affinity to wild-type human partial length QSK (A90 to L395 residues) expressed in mammalian expression system assessed as residual binding level at 1 uM by Kinomescan method relative to control
[6] = molecular target: NT-3 growth factor receptor (Homo sapiens) (UniProt Q16288); assay: Binding affinity to wild-type human partial length TRKC (Q531 to G825 residues) expressed in mammalian expression system assessed as residual binding level at 1 uM by Kinomescan method relative to control; summary of the method: as §1
[7] = molecular target: ALK tyrosine kinase receptor (Homo sapiens) (UniProt Q9UM73); assay: Binding affinity to wild-type human partial length ALK (I1088 to E1409 residues) expressed in mammalian expression system assessed as residual binding level at 1 uM by Kinomescan method relative to control
Summary of the method: (§3)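 Single-concentration KINOMEscan (DiscoverX) binding screen at 1 μM against a panel of 468 purified kinases and mutants. The read-out is binding relative to control.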

Homo sapiens = species: Homo sapiens; assay: Selectivity index, ratio of GI50 for TEL-fused PDGFRbeta (unknown origin) expressed in mouse BA/F3 cells to GI50 for TEL-fused PDGFRalpha (unknown origin) expressed in mouse BA/F3 cells; assay type: cell-based
Summary of the method: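 Parental BaF3 or IL-3-independent TEL-kinase BaF3 lines, made by retroviral infection and puromycin selection, grown in RPMI 1640 with 10% FBS. Cells seeded at 1–3 × 10^4 cells/mL with serial compound concentrations for 72 h. Viability read by CellTiter-Glo luminescence or CCK-8 absorbance at 450/655 nm and normalised to DMSO. GI50 obtained by triplicate testing with linear regression. Selectivity is the ratio of the two GI50 values.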

[8] = Tmax in Sprague-Dawley rat at 1 mg/kg, iv; assay type: ADME, organism-based; conditions: in vivo
Summary of the method: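 Male Sprague-Dawley rats, 6–8 weeks old and fasted overnight, dosed IV at 1 mg/kg or PO at 10 mg/kg. Formulation was 5% DMSO/40% PEG400/55% saline (1 mg/mL). Jugular blood collected on heparin from 1 min to 8 h (IV) or 5 min to 24 h (PO). Plasma separated by centrifugation at 2–8 °C and stored at −80 °C.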

[9] = test system: Hepatocyte growth factor receptor (Homo sapiens), P08581 [Y1235D]; assay: Binding affinity to human partial length MET Y1235D mutant (D1010 to S1367 residues) expressed in bacterial expression system assessed as residual binding level at 1 uM by Kinomescan method relative to control
Summary of the method: (§4)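 Kinome-wide single-concentration binding screen (KINOMEscan) at 1 μM against a panel of 468 purified kinases and mutants. Read-out is relative binding of each kinase compared with control. Selectivity across the panel was summarised as an S(10) score.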

[10] = molecular target: Tyrosine-protein kinase HCK (Homo sapiens) (UniProt P08631); assay: Binding affinity to wild-type human full length HCK (M22 to P526 residues) expressed in bacterial expression system assessed as residual binding level at 1 uM by Kinomescan method relative to control
Chain of Tyrosine-protein kinase HCK (Homo sapiens) (P08631 2-526 limits assumed): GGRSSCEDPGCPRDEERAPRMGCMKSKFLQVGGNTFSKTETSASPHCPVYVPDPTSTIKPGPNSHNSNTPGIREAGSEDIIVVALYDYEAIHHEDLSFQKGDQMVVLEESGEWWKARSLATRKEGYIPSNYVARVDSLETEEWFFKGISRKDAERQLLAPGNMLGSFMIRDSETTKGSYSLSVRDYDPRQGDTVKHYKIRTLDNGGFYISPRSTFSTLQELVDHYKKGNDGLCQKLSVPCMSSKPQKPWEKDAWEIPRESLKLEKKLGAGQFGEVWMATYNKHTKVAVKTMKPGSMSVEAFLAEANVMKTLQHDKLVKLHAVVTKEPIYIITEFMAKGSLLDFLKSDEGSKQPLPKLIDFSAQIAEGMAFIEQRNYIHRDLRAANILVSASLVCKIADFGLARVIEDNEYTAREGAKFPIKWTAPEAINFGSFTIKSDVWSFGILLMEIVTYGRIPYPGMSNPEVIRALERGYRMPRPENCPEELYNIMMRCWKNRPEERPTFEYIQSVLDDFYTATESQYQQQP
Summary of the method: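 KINOMEscan competition binding against 468 purified kinases/mutants, test compound at 1 µM; residual binding relative to control.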

[11] = molecular target: Platelet-derived growth factor receptor alpha (Homo sapiens, UniProt P16234); assay: Binding affinity to wild-type human partial length PDGFRalpha (V575 to D1002 residues) expressed in mammalian expression system assessed as residual binding level at 1 uM by Kinomescan method relative to control; summary of the method: as §1
Chain of Platelet-derived growth factor receptor alpha (P16234 whole entry, the tested form may be a part): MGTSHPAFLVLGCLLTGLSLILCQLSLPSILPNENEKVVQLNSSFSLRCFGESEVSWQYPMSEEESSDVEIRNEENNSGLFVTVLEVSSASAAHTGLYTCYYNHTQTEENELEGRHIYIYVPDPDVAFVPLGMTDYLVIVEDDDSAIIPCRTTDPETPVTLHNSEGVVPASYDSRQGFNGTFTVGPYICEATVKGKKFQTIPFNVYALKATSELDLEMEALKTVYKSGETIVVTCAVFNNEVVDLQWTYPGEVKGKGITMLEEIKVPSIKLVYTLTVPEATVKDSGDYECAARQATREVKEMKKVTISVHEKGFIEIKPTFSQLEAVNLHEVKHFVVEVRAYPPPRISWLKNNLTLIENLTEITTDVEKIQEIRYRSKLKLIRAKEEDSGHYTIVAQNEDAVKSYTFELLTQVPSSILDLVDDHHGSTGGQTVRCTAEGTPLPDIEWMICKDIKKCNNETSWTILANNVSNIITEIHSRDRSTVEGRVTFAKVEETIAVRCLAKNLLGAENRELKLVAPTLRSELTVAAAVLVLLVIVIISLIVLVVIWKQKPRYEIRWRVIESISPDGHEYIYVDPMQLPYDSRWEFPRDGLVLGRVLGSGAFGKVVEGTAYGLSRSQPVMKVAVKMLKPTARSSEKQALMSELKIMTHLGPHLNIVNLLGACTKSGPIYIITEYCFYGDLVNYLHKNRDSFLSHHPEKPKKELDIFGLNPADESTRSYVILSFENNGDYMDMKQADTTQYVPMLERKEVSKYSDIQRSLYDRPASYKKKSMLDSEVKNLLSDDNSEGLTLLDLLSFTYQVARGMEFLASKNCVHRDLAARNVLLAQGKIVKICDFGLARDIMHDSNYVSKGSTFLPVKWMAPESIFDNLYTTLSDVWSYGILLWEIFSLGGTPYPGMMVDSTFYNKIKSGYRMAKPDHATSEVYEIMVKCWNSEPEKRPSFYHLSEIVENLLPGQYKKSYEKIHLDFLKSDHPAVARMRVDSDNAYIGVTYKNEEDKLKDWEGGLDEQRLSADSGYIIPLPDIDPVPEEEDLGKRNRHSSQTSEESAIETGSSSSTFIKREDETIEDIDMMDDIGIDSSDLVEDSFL

[12] = molecular target: Serine/threonine-protein kinase N1 (Homo sapiens) (UniProt Q16512); assay: Binding affinity to wild-type human partial length PKN1 (E598 to C948 residues) expressed in bacterial expression system assessed as residual binding level at 1 uM by Kinomescan method relative to control
[13] = molecular target: Mitogen-activated protein kinase 4 (Homo sapiens) (UniProt P31152); assay: Binding affinity to wild-type human partial length ERK4 (M1 to L365 residues) expressed in bacterial expression system assessed as residual binding level at 1 uM by Kinomescan method relative to control; summary of the method: as §2
Chain of Mitogen-activated protein kinase 4 (Homo sapiens) (P31152 whole entry, the tested form may be a part): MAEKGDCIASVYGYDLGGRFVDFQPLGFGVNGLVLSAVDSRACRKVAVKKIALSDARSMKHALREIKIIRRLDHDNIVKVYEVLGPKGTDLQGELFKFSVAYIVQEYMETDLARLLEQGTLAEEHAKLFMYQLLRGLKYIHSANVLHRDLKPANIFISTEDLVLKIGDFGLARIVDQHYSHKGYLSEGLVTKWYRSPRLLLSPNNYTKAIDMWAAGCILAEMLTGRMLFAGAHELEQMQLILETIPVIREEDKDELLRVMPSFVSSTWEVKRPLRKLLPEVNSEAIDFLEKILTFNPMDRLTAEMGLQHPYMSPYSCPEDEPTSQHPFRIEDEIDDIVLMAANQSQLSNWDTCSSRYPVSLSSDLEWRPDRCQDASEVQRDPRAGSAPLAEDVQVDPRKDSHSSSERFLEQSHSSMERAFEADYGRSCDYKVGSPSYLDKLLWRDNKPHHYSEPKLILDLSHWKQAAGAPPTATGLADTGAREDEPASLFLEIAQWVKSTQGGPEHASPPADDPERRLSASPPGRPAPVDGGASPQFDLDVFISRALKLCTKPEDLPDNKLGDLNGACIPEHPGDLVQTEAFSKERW

[14] = test system: Tyrosine-protein kinase ABL1 (Homo sapiens), P00519 [F317I]; assay: Binding affinity to human non-phosphorylated ABL1 F317I mutant (S229 to K512 residues) expressed in mammalian expression system assessed as residual binding level at 1 uM by Kinomescan method relative to control; summary of the method: as §4
[15] = molecular target: Mitogen-activated protein kinase 14 (Homo sapiens) (UniProt Q16539); assay: Binding affinity to wild-type human full length p38-alpha (M1 to S360 residues) expressed in bacterial expression system assessed as residual binding level at 1 uM by Kinomescan method relative to control; summary of the method: as §3
Chain of Mitogen-activated protein kinase 14 (Homo sapiens) (Q16539 whole entry, the tested form may be a part): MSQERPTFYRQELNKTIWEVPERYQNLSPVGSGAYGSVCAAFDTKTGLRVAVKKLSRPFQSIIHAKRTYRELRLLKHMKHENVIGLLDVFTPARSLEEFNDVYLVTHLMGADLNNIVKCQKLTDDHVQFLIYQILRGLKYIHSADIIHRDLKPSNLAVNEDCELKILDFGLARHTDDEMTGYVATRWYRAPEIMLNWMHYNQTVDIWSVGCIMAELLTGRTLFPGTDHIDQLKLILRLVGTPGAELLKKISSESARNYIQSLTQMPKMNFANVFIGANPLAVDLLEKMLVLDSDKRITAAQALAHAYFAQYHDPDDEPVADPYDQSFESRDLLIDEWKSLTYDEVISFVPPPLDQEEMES

[16] = molecular target: Serine/threonine-protein kinase 36 (Homo sapiens) (UniProt Q9NRP7); assay: Binding affinity to wild-type human partial length STK36 (M1 to T271 residues) expressed in bacterial expression system assessed as residual binding level at 1 uM by Kinomescan method relative to control
Chain of Serine/threonine-protein kinase 36 (Homo sapiens) (Q9NRP7 whole entry, the tested form may be a part): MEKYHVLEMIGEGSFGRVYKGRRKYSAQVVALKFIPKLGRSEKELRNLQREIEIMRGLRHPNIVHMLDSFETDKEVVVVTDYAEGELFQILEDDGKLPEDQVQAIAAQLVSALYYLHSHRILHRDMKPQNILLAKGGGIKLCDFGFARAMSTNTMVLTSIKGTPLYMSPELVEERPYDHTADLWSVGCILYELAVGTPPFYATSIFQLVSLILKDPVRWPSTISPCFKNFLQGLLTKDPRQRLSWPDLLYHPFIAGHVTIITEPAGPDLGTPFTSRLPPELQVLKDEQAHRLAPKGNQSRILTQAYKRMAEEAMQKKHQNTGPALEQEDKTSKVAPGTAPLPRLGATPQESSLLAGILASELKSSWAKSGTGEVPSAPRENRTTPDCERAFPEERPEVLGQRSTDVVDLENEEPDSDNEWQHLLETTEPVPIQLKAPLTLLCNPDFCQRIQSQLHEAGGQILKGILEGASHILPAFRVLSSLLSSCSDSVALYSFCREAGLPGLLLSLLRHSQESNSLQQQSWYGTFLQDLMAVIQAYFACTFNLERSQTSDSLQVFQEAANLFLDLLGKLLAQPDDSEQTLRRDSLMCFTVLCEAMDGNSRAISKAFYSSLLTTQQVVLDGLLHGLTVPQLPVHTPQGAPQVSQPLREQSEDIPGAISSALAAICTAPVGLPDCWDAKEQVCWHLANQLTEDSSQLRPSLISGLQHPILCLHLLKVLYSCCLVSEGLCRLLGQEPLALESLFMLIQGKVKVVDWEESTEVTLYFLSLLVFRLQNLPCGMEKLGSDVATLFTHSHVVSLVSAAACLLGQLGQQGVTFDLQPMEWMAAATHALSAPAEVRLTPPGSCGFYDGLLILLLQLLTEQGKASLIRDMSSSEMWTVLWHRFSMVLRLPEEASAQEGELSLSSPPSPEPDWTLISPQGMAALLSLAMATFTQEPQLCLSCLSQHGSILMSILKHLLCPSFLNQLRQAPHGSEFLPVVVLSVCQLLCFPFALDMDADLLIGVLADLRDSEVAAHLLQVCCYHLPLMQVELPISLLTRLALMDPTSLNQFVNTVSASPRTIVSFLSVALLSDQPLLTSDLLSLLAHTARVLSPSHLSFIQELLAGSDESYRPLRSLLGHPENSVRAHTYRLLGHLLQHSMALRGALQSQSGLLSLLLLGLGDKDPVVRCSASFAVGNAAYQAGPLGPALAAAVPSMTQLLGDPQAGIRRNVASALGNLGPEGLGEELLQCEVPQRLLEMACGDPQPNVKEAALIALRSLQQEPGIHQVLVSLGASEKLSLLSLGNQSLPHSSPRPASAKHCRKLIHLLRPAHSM

[17] = test system: Receptor-type tyrosine-protein kinase FLT3 (Homo sapiens), P36888 [R834Q]; assay: Binding affinity to human partial length FLT3 R834Q mutant (V592 to Y969 residues) expressed in mammalian expression system assessed as residual binding level at 1 uM by Kinomescan method relative to control; summary of the method: as §4
[18] = molecular target: Dual specificity mitogen-activated protein kinase kinase 2 (Homo sapiens) (UniProt P36507); assay: Binding affinity to wild-type human full length MEK2 (M1 to V400 residues) expressed in mammalian expression system assessed as residual binding level at 1 uM by Kinomescan method relative to control; summary of the method: as §3
Chain of Dual specificity mitogen-activated protein kinase kinase 2 (Homo sapiens) (P36507 whole entry, the tested form may be a part): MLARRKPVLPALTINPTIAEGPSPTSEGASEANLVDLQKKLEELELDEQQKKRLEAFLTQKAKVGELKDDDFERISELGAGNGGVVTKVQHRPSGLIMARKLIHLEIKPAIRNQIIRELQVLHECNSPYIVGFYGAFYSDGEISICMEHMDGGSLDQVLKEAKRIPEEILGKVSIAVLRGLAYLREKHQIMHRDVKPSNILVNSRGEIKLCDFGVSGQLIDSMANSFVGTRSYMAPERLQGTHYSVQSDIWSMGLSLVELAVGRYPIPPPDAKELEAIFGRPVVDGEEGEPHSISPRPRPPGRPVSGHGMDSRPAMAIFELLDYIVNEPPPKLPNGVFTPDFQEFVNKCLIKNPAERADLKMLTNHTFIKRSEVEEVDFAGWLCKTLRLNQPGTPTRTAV

Chain of Calcium/calmodulin-dependent protein kinase type II subunit gamma (Homo sapiens) (Q13555 whole entry, the tested form may be a part): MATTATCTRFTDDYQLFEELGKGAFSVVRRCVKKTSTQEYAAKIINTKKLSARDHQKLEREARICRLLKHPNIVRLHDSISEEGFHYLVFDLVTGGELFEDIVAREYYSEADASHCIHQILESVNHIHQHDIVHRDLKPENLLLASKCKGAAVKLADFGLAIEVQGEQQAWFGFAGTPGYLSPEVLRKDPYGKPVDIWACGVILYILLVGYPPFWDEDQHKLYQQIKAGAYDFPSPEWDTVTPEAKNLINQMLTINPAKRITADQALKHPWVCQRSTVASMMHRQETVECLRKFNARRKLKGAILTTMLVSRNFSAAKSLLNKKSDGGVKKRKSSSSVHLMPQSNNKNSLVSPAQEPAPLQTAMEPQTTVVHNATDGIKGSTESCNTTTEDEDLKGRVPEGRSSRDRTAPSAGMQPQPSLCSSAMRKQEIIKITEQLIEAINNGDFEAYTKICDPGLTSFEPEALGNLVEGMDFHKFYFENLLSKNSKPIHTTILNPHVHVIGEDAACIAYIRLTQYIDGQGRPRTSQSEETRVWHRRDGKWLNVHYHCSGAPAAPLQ

**Q.** Which Activity [1] does the source give for `Cc1ccc(NC(=O)c2ccc(CN(CCN(C)C)C(=O)c3cccnc3)cc2)cc1Nc1nccc(-c2cccnc2)n1` here?
**A.** Its Activity is 93%.

**Q.** What about the Activity [2] of the same molecule?
**A.** Its Activity is 90%.

**Q.** And the Activity [3]?
**A.** The Activity was 79%.

**Q.** And the Activity [4]?
**A.** Its Activity is 91%.

**Q.** And the Activity [5]?
**A.** The Activity was 96%.

**Q.** What about the Activity [6] of the same molecule?
**A.** Its Activity is 89%.

**Q.** What about the Activity [7] of the same molecule?
**A.** The Activity was 100%.

**Q.** And the RatioGI50 (Homo sapiens)?
**A.** Its RatioGI50 is 85.

**Q.** And the Tmax [8]?
**A.** Its Tmax is 1.02 min.

**Q.** What about the Activity [9] of the same molecule?
**A.** Its Activity is 93%.

**Q.** And the Activity [10]?
**A.** Its Activity is 83%.

**Q.** And the Activity [11]?
**A.** The Activity was 6.8%.

**Q.** And the Activity [12]?
**A.** Its Activity is 100%.

**Q.** What about the Activity [13] of the same molecule?
**A.** The Activity was 89%.

**Q.** And the Activity [14]?
**A.** The Activity was 94%.

**Q.** What about the Activity [15] of the same molecule?
**A.** The Activity was 99%.

**Q.** What about the Activity [16] of the same molecule?
**A.** The Activity was 97%.

**Q.** And the Activity [17]?
**A.** The Activity was 90%.

**Q.** And the Activity [18]?
**A.** The Activity was 86%.
